ChEMBL document CHEMBL3769383, “Cefsulodin Inspired Potent and Selective Inhibitors of mPTPB, a Virulent Phosphatase from Mycobacterium tuberculosis” (ACS Med Chem Lett, 2015)
The source made the active and inactive calls. The rule behind the calls is not given here.

Assays:
[1] = Inhibition of Mycobacterium tuberculosis PTPB expressed in Escherichia coli BL21/DE3 cells using pNPP as substrate after 5 mins by spectrophotometry
BL21-DE3 = experiment: Potency index, ratio of SPAA IC50 to compound IC50 for Mycobacterium tuberculosis PTPB expressed in Escherichia coli BL21/DE3 cells
[2] = Selectivity ratio of IC50 for Laforin (unknown origin) to IC50 for Mycobacterium tuberculosis PTPB
[3] = biological target: Dual specificity protein phosphatase 22 (Homo sapiens) (UniProt Q9NRW4); experiment: Inhibition of VHX (unknown origin) expressed in Escherichia coli using pNPP as substrate at 200 uM after 5 mins by spectrophotometry
Chain of Dual specificity protein phosphatase 22 (Homo sapiens) (Q9NRW4 whole entry): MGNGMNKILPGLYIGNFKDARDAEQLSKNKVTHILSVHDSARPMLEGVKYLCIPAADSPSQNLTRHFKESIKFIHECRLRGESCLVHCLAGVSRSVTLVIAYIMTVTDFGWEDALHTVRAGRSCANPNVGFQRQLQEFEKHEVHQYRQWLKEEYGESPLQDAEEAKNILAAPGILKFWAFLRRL
How it was run: (§1)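 Single-point screen: the test compound is present at 200 μM in the assay (a compound concentration, not a substrate level). The read-out is phosphatase-catalysed hydrolysis of para-nitrophenyl phosphate.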

[4] = biological target: Tyrosine-protein phosphatase non-receptor type 2 (Homo sapiens) (UniProt P17706); experiment: Inhibition of TC-PTP (unknown origin) using pNPP as substrate at 200 uM after 5 mins by spectrophotometry; how it was run: as §1
[5] = biological target: MAP kinase p38 (Mus musculus) (UniProt P47811+O08911+Q9WUI1+Q9Z1B7); experiment: Effect on p38 phosphorylation in mouse RAW264.7 cells transfected with empty vector at 10 to 40 nM pre-treated for 1 hrs followed by stimulation with IFNgamma for 1 hr by Western blotting method; assay type: cell-based
[6] = biological target: Receptor-type tyrosine-protein phosphatase mu (Homo sapiens) (UniProt P28827); experiment: Inhibition of PTPmu (unknown origin) using pNPP as substrate at 200 uM after 5 mins by spectrophotometry; how it was run: as §1
[7] = Selectivity ratio of IC50 for PTPgamma (unknown origin) to IC50 for Mycobacterium tuberculosis PTPB
How it was run: (§2)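 Each phosphatase in the 25-enzyme panel was tested for inhibition at 200 μM compound. The mPTPB IC50 was determined against mPTPB-catalysed hydrolysis of para-nitrophenyl phosphate. The ratio is the panel-enzyme IC50 divided by the mPTPB IC50.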

[8] = Selectivity ratio of IC50 for PTPH1 (unknown origin) to IC50 for Mycobacterium tuberculosis PTPB; how it was run: as §2
[9] = biological target: Tyrosine-protein phosphatase non-receptor type 1 (Homo sapiens) (UniProt P18031); experiment: Inhibition of PTP1B (unknown origin) expressed in Escherichia coli using pNPP as substrate at 200 uM after 5 mins by spectrophotometry; how it was run: as §1
[10] = biological target: RAC-alpha serine/threonine-protein kinase (Mus musculus) (UniProt P31750); experiment: Effect on Akt phosphorylation in mouse RAW264.7 cells transfected with empty vector at 10 to 40 nM pre-treated for 1 hrs followed by stimulation with IFNgamma for 1 hr by Western blotting method; assay type: cell-based
[11] = biological target: Receptor-type tyrosine-protein phosphatase beta (Homo sapiens) (UniProt P23467); experiment: Inhibition of PTPbeta (unknown origin) using pNPP as substrate at 200 uM after 5 mins by spectrophotometry; how it was run: as §1
[12] = Selectivity ratio of IC50 for PTPmu (unknown origin) to IC50 for Mycobacterium tuberculosis PTPB; how it was run: as §2
[13] = Selectivity ratio of IC50 for PTPalpha (unknown origin) to IC50 for Mycobacterium tuberculosis PTPB; how it was run: as §2
[14] = biological target: Serine/threonine-protein phosphatase 5 (Homo sapiens) (UniProt P53041); experiment: Inhibition of PP5 (unknown origin) using pNPP as substrate at 200 uM after 5 mins by spectrophotometry; how it was run: as §1
[15] = Selectivity ratio of IC50 for PTPbeta (unknown origin) to IC50 for Mycobacterium tuberculosis PTPB; how it was run: as §2
[16] = biological target: Dual specificity protein phosphatase 3 (Homo sapiens) (UniProt P51452); experiment: Inhibition of VHR (unknown origin) using pNPP as substrate at 200 uM after 5 mins by spectrophotometry; how it was run: as §1
[17] = Selectivity ratio of IC50 for LYP (unknown origin) to IC50 for Mycobacterium tuberculosis PTPB
[18] = Selectivity ratio of IC50 for VHX (unknown origin) to IC50 for Mycobacterium tuberculosis PTPB; how it was run: as §2
[19] = biological target: Tyrosine-protein phosphatase non-receptor type 9 (Homo sapiens) (UniProt P43378); experiment: Inhibition of Meg2 (unknown origin) using pNPP as substrate at 200 uM after 5 mins by spectrophotometry; how it was run: as §1
[20] = Selectivity ratio of IC50 for PTPsigma (unknown origin) to IC50 for Mycobacterium tuberculosis PTPB; how it was run: as §2
[21] = biological target: Dual specificity protein phosphatase 10 (Homo sapiens) (UniProt Q9Y6W6); experiment: Inhibition of MKP5 (unknown origin) using pNPP as substrate at 200 uM after 5 mins by spectrophotometry; how it was run: as §1
[22] = Selectivity ratio of IC50 for MKP5 (unknown origin) to IC50 for Mycobacterium tuberculosis PTPB
[23] = biological target: Tyrosine-protein phosphatase non-receptor type 3 (Homo sapiens) (UniProt P26045); experiment: Inhibition of PTPH1 (unknown origin) using pNPP as substrate at 200 uM after 5 mins by spectrophotometry; how it was run: as §1
[24] = biological target: Receptor-type tyrosine-protein phosphatase F (Homo sapiens) (UniProt P10586); experiment: Inhibition of LAR (unknown origin) using pNPP as substrate at 200 uM after 5 mins by spectrophotometry; how it was run: as §1
Chain of Receptor-type tyrosine-protein phosphatase F (Homo sapiens) (P10586 whole entry): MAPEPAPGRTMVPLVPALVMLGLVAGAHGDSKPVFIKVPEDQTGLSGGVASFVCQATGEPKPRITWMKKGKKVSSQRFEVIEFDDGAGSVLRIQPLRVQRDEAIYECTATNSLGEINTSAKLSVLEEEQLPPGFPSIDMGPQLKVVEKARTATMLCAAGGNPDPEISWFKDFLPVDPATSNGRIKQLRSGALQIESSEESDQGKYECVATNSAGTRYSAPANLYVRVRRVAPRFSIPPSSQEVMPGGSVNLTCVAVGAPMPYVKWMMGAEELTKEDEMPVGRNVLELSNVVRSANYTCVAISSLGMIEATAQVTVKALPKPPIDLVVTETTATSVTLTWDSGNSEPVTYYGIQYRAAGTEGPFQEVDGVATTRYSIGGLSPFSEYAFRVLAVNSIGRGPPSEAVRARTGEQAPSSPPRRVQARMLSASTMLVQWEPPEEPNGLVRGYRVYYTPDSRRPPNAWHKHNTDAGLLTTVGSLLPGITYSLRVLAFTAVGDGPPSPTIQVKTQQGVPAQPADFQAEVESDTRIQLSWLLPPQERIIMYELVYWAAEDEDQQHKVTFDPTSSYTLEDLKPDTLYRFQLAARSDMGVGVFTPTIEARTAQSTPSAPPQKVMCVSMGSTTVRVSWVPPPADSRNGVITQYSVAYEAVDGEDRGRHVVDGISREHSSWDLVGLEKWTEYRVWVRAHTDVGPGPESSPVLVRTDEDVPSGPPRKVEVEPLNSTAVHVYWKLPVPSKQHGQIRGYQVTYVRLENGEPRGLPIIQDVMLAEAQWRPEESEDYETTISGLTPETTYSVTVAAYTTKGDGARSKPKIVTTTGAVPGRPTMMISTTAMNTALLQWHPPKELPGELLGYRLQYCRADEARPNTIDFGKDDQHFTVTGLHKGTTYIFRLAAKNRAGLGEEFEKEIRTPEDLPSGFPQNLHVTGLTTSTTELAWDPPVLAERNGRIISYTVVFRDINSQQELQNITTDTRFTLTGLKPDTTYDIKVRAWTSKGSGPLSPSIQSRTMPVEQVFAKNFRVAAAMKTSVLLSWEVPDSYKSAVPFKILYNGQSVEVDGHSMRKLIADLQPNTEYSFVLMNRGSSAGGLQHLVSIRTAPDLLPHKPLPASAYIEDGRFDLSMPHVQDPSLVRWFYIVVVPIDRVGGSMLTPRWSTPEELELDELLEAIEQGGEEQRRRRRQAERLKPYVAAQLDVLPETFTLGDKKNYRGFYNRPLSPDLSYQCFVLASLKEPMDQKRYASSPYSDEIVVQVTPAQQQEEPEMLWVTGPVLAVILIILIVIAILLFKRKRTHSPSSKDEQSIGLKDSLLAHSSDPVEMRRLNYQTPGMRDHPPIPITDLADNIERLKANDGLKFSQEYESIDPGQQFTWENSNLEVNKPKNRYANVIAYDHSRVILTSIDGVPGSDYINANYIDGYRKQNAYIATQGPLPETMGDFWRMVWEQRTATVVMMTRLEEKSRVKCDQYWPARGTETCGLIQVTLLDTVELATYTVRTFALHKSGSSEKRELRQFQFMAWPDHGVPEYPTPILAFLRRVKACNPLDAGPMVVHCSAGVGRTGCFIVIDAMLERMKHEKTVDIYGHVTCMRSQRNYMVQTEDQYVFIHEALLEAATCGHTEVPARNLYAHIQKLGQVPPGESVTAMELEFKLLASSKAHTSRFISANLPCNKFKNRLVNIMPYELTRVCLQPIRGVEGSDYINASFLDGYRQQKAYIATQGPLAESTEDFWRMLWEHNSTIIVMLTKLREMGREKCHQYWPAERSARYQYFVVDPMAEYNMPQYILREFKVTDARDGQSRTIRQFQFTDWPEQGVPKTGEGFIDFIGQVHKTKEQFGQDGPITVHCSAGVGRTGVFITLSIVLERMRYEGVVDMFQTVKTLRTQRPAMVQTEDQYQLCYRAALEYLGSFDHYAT

[25] = biological target: Tyrosine-protein phosphatase non-receptor type 6 (Homo sapiens) (UniProt P29350); experiment: Inhibition of SHP1 (unknown origin) expressed in Escherichia coli using pNPP as substrate at 200 uM after 5 mins by spectrophotometry; how it was run: as §1
[26] = biological target: Mitogen-activated protein kinase 1 and 3 (ERK2 and ERK1) (Mus musculus) (UniProt P63085+Q63844); experiment: Effect on ERK1/2 phosphorylation in mouse RAW264.7 cells transfected with empty vector at 10 to 40 nM pre-treated for 1 hrs followed by stimulation with IFNgamma for 1 hr by Western blotting method; assay type: cell-based
[27] = biological target: Receptor-type tyrosine-protein phosphatase S (Homo sapiens) (UniProt Q13332); experiment: Inhibition of PTPsigma (unknown origin) using pNPP as substrate at 200 uM after 5 mins by spectrophotometry; how it was run: as §1
Chain of Receptor-type tyrosine-protein phosphatase S (Homo sapiens) (Q13332 whole entry): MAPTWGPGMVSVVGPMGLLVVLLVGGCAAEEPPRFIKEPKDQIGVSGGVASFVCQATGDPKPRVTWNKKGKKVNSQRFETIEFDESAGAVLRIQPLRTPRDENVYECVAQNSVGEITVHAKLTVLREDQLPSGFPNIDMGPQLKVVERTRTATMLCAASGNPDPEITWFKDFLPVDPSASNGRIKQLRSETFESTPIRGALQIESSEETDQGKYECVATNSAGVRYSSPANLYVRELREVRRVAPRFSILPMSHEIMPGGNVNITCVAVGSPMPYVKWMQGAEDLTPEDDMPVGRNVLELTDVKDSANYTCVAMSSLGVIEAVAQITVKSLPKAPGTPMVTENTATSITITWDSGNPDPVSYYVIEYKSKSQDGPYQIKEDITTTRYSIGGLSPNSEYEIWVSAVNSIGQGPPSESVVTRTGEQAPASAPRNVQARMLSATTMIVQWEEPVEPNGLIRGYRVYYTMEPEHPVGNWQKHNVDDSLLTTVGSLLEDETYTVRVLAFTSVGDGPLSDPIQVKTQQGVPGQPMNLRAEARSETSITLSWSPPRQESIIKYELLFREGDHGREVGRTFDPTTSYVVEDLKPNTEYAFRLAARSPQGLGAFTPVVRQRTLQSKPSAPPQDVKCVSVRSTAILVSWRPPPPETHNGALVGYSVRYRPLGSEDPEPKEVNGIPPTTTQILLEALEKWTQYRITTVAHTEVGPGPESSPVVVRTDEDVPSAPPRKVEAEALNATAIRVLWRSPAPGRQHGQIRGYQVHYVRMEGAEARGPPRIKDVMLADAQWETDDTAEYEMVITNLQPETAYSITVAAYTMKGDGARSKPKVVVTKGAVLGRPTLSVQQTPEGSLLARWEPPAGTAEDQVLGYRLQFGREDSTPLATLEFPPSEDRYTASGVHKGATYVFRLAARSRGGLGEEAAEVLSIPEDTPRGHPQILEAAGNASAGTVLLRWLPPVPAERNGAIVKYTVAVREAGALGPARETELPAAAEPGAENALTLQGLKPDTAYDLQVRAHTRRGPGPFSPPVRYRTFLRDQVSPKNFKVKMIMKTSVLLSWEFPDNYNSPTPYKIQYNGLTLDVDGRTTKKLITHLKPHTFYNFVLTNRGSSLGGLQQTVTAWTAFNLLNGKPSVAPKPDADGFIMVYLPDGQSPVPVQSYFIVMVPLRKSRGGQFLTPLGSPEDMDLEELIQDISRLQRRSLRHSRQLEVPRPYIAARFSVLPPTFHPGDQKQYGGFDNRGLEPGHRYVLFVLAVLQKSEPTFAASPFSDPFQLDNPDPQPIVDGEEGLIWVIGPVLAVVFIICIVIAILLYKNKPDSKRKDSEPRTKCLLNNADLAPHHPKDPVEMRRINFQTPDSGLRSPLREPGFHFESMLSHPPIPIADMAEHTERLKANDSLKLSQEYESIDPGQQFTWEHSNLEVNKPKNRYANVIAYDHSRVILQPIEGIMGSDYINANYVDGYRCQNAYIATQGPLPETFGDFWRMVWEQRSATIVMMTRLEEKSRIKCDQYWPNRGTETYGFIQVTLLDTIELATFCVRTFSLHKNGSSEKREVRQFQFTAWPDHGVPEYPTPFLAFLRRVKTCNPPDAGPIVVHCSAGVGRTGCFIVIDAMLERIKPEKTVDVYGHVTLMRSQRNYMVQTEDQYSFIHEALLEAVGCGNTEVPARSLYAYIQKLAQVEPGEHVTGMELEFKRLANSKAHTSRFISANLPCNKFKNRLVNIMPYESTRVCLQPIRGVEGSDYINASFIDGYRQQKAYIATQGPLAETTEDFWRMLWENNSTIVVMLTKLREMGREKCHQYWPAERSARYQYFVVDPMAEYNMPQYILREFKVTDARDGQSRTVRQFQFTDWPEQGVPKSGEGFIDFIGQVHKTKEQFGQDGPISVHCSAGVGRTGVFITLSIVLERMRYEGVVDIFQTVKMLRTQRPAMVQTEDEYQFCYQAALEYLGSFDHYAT

[28] = Selectivity ratio of IC50 for PTP1B (unknown origin) to IC50 for Mycobacterium tuberculosis PTPB
[29] = biological target: Tyrosine-protein phosphatase non-receptor type 22 (Homo sapiens) (UniProt Q9Y2R2); experiment: Inhibition of LYP (unknown origin) expressed in Escherichia coli using pNPP as substrate at 200 uM after 5 mins by spectrophotometry; how it was run: as §1
Laforin (Homo sapiens) = Laforin (Homo sapiens) (UniProt O95278); experiment: Inhibition of Laforin (unknown origin) using pNPP as substrate at 200 uM after 5 mins by spectrophotometry; how it was run: as §1
[30] = biological target: Dual specificity protein phosphatase CDC14A (Homo sapiens) (UniProt Q9UNH5); experiment: Inhibition of CDC14A (unknown origin) using pNPP as substrate at 200 uM after 5 mins by spectrophotometry; how it was run: as §1
RAW264.7 [31] = experiment: Inhibition of Mycobacterium tuberculosis PTPB transfected in mouse RAW264.7 cells assessed as increase in ERK1/2 phosphorylation pre-treated for 1 hrs followed by stimulation with IFNgamma for 1 hr by Western blotting method; assay type: cell-based
[32] = biological target: Receptor-type tyrosine-protein phosphatase epsilon (Homo sapiens) (UniProt P23469); experiment: Inhibition of PTPepsilon (unknown origin) using pNPP as substrate at 200 uM after 5 mins by spectrophotometry; how it was run: as §1
Chain of Receptor-type tyrosine-protein phosphatase epsilon (Homo sapiens) (P23469 whole entry): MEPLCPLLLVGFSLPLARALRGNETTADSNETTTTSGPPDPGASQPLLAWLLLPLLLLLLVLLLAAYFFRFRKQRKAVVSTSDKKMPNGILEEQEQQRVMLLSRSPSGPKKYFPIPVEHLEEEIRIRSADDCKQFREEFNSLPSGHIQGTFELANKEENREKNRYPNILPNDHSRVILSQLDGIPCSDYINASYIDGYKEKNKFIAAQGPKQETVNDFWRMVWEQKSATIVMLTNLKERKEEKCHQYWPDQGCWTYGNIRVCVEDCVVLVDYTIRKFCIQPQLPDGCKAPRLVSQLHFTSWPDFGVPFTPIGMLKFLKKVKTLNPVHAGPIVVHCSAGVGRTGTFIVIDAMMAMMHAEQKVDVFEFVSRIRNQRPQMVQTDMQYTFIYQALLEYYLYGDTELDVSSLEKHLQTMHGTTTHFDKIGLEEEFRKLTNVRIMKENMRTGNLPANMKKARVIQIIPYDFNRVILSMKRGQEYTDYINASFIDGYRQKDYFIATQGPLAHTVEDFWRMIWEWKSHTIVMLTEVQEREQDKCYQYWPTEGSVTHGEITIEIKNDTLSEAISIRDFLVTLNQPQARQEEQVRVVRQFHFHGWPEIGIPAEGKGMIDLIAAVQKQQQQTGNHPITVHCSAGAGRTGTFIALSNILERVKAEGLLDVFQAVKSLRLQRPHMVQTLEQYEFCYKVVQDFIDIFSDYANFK

[33] = biological target: Low molecular weight phosphotyrosine protein phosphatase (Homo sapiens) (UniProt P24666); experiment: Inhibition of LMWPTP (unknown origin) using pNPP as substrate at 200 uM after 5 mins by spectrophotometry; how it was run: as §1
[34] = Selectivity ratio of IC50 for Meg2 (unknown origin) to IC50 for Mycobacterium tuberculosis PTPB
[35] = tested on: Mycobacterium tuberculosis; experiment: Selectivity ratio of IC50 for Mycobacterium tuberculosis PTPA to IC50 for Mycobacterium tuberculosis PTPB
[36] = biological target: Receptor-type tyrosine-protein phosphatase C (Homo sapiens) (UniProt P08575); experiment: Inhibition of CD45 (unknown origin) expressed in Escherichia coli using pNPP as substrate at 200 uM after 5 mins by spectrophotometry; how it was run: as §1
[37] = Selectivity ratio of IC50 for CDC14A (unknown origin) to IC50 for Mycobacterium tuberculosis PTPB
[38] = Selectivity ratio of IC50 for FAP1 (unknown origin) to IC50 for Mycobacterium tuberculosis PTPB
[39] = Selectivity ratio of IC50 for CD45 (unknown origin) to IC50 for Mycobacterium tuberculosis PTPB
[40] = biological target: Receptor-type tyrosine-protein phosphatase alpha (Homo sapiens) (UniProt P18433); experiment: Inhibition of PTPalpha (unknown origin) using pNPP as substrate at 200 uM after 5 mins by spectrophotometry; how it was run: as §1
[41] = biological target: Receptor-type tyrosine-protein phosphatase gamma (Homo sapiens) (UniProt P23470); experiment: Inhibition of PTPgamma (unknown origin) using pNPP as substrate at 200 uM after 5 mins by spectrophotometry; how it was run: as §1
[42] = biological target: Tyrosine-protein phosphatase non-receptor type 7 (Homo sapiens) (UniProt P35236); experiment: Inhibition of HePTP (unknown origin) expressed in Escherichia coli using pNPP as substrate at 200 uM after 5 mins by spectrophotometry; how it was run: as §1
Chain of Tyrosine-protein phosphatase non-receptor type 7 (Homo sapiens) (P35236 whole entry): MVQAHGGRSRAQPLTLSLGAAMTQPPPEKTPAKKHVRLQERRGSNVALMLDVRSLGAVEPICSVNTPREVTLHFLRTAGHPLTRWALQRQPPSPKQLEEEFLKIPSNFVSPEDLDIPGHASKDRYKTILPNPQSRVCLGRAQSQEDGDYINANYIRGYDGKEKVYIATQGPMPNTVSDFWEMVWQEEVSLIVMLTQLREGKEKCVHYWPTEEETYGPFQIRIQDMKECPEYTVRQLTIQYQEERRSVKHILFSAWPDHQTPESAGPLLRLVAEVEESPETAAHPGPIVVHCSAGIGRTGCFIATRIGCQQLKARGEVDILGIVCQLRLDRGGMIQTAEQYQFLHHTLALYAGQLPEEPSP

[43] = Selectivity ratio of IC50 for SHP1 (unknown origin) to IC50 for Mycobacterium tuberculosis PTPB; how it was run: as §2
[44] = biological target: Tyrosine-protein phosphatase non-receptor type 13 (Homo sapiens) (UniProt Q12923); experiment: Inhibition of FAP1 (unknown origin) expressed in Escherichia coli using pNPP as substrate at 200 uM after 5 mins by spectrophotometry; how it was run: as §1
[45] = Selectivity ratio of IC50 for SHP2 (unknown origin) to IC50 for Mycobacterium tuberculosis PTPB; how it was run: as §2
[46] = biological target: Low molecular weight protein-tyrosine phosphatase A (Mycobacterium tuberculosis) (UniProt P9WIA1); experiment: Inhibition of Mycobacterium tuberculosis PTPA expressed in Escherichia coli using pNPP as substrate at 200 uM after 5 mins by spectrophotometry; how it was run: as §1
[47] = Reversible competitive inhibition of Mycobacterium tuberculosis PTPB expressed in Escherichia coli BL21/DE3 cells using pNPP as substrate after 5 mins by Lineweaver-Burk plot analysis
[48] = Selectivity ratio of IC50 for PP5 (unknown origin) to IC50 for Mycobacterium tuberculosis PTPB
[49] = Selectivity ratio of IC50 for VHR (unknown origin) to IC50 for Mycobacterium tuberculosis PTPB; how it was run: as §2
RAW264.7 [50] = experiment: Inhibition of Mycobacterium tuberculosis PTPB transfected in mouse RAW264.7 cells decrease in Akt phosphorylation pre-treated for 1 hrs followed by stimulation with IFNgamma for 1 hr by Western blotting method; assay type: cell-based
[51] = biological target: Tyrosine-protein phosphatase non-receptor type 11 (Homo sapiens) (UniProt Q06124); experiment: Inhibition of SHP2 (unknown origin) expressed in Escherichia coli using pNPP as substrate at 200 uM after 5 mins by spectrophotometry; how it was run: as §1
RAW264.7 [52] = experiment: Inhibition of Mycobacterium tuberculosis PTPB transfected in mouse RAW264.7 cells assessed as increase in p38 phosphorylation pre-treated for 1 hrs followed by stimulation with IFNgamma for 1 hr by Western blotting method; assay type: cell-based
[53] = Selectivity ratio of IC50 for LMWPTP (unknown origin) to IC50 for Mycobacterium tuberculosis PTPB
[54] = Selectivity ratio of IC50 for TC-PTP (unknown origin) to IC50 for Mycobacterium tuberculosis PTPB; how it was run: as §2
[55] = Selectivity ratio of IC50 for HePTP (unknown origin) to IC50 for Mycobacterium tuberculosis PTPB
[56] = Selectivity ratio of IC50 for PTPepsilon (unknown origin) to IC50 for Mycobacterium tuberculosis PTPB; how it was run: as §2
[57] = Selectivity ratio of IC50 for LAR (unknown origin) to IC50 for Mycobacterium tuberculosis PTPB

## O=C(NC1CC1)C(c1ccccc1)S(=O)(=O)O (racemic)
[1]
  IC50: 5600 nM
BL21-DE3
  Ratio IC50: 32

## O=C(C(c1ccccc1)S(=O)(=O)O)N1CCCC2CCCCC21 (racemic)
[2]
  Ratio IC50: > 10000
[3]
  inhibition: inactive
[4]
  inhibition: inactive
[5]
  Activity: inactive
[6]
  inhibition: inactive
[7]
  Ratio IC50: > 10000
[8]
  Ratio IC50: > 10000
[1]
  IC50: 18 nM
[9]
  inhibition: inactive
[10]
  Activity: inactive
[11]
  inhibition: inactive
[12]
  Ratio IC50: > 10000
[13]
  Ratio IC50: > 10000
[14]
  inhibition: inactive
[15]
  Ratio IC50: > 10000
[16]
  inhibition: inactive
[17]
  Ratio IC50: > 10000
[18]
  Ratio IC50: > 10000
[19]
  inhibition: inactive
[20]
  Ratio IC50: > 10000
[21]
  inhibition: inactive
[22]
  Ratio IC50: > 10000
[23]
  inhibition: inactive
[24]
  inhibition: inactive
[25]
  inhibition: inactive
[26]
  Activity: inactive
[27]
  inhibition: inactive
[28]
  Ratio IC50: > 10000
[29]
  inhibition: inactive
Laforin (Homo sapiens)
  inhibition: inactive
[30]
  inhibition: inactive
RAW264.7 [31]
  inhibition: Dose-dependent effect
[32]
  inhibition: inactive
[33]
  inhibition: inactive
[34]
  Ratio IC50: > 10000
[35]
  Ratio IC50: > 10000
[36]
  inhibition: inactive
[37]
  Ratio IC50: > 10000
[38]
  Ratio IC50: > 10000
[39]
  Ratio IC50: > 10000
[40]
  inhibition: inactive
[41]
  inhibition: inactive
[42]
  inhibition: inactive
[43]
  Ratio IC50: > 10000
[44]
  inhibition: inactive
[45]
  Ratio IC50: > 10000
[46]
  inhibition: inactive
[47]
  Ki: 7.9 nM
[48]
  Ratio IC50: > 10000
[49]
  Ratio IC50: > 10000
RAW264.7 [50]
  inhibition: Dose-dependent effect
[51]
  inhibition: inactive
RAW264.7 [52]
  inhibition: Dose-dependent effect
[53]
  Ratio IC50: > 10000
[54]
  Ratio IC50: > 10000
[55]
  Ratio IC50: > 10000
[56]
  Ratio IC50: > 10000
[57]
  Ratio IC50: > 10000
